19 compounds from ChEMBL document CHEMBL1938236, “Design and synthesis of small molecular dual inhibitor of falcipain-2 and dihydrofolate reductase as antimalarial agent” (Bioorg Med Chem Lett, 2012) can be followed below.

Experiment [1] relates to Plasmodium falciparum. Kind of experiment: Inhibition of Plasmodium falciparum DHFR assessed as oxidation of NADPH to NADP+ at 10 uM after 15 mins spectrophotometric assay.
The subject of experiment [2] is Plasmodium falciparum. Put plainly: Inhibition of Plasmodium falciparum falcipain-2 using Z-Leu-Arg-AMC as substrate at 10 uM after 30 mins by spectrophotometric assay.
A short description of experiment [3]: Inhibition of Plasmodium falciparum falcipain-2 using Z-Leu-Arg-AMC as substrate after 30 mins by spectrophotometric assay. The procedure, abridged: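 FP-2 (30 nM) was preincubated 30 min at room temperature with graded compound concentrations in 100 mM sodium acetate pH 5.5 with 10 mM DTT, DMSO ≤1%. Z-Leu-Arg-AMC in the same buffer was then added, and fluorescence (ex 355/em 460) was monitored for 30 min at room temperature. IC50 came from percent inhibition versus concentration plots, three independent experiments.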

Experiment [4] can be described thus: Inhibition of Plasmodium falciparum DHFR assessed as oxidation of NADPH to NADP+ after 15 mins spectrophotometric assay. In outline:
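Purified P. falciparum DHFR was preincubated 15 min on ice with graded compound concentrations in buffer containing NADPH, 50 mM TES pH 7.0, 1 mM EDTA, 75 mM 2-mercaptoethanol and 1 mg/mL BSA. DHF was then added to start the reaction, and NADPH oxidation was followed by absorbance at 340 nm. IC50 came from percent inhibition versus concentration plots, three independent experiments.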

Experiment [5] deals with Plasmodium berghei. Kind of experiment: Antimalarial activity against Plasmodium berghei ANKA infected in Kunming mouse assessed as reduction of parasitemia at 9 mg/kg, ip for 4 days measured on day 5. The class given is functional. Further details: scale not given: the % may be the effect or the level left. The conditions noted are these: route intragastric, in the assay text read “ig for 4 days” for “ip for 4 days”. In outline: (§1)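 Kunming mice (groups of 10, 20 2 g) infected ip with 0.2 mL of RBC (5 × 10⁶) from P. berghei ANKA-infected mice. The compound was given intragastrically starting 5 h post-infection, for 4 consecutive days, at 3, 9 or 18 mg kg⁻¹ d⁻¹ (4-day suppressive test). Parasitemia was counted as infected RBC per 1000 RBC on day 5, and reduction was calculated as 100 − 100 × (treated/control mean % parasitemia). Survivors were counted on day 10.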

For experiment [6], the system named is Plasmodium berghei. Put plainly: Antimalarial activity against Plasmodium berghei ANKA infected in Kunming mouse assessed as reduction of parasitemia at 18 mg/kg, ip for 4 days measured on day 5. Type of experiment: functional. To be noted: route intragastric, in the assay text read “ig for 4 days” for “ip for 4 days”. Further details: scale not given: the % may be the effect or the level left. In outline: as §1

The test system of experiment [7] is Plasmodium berghei. Put plainly: Antimalarial activity against Plasmodium berghei ANKA infected in Kunming mouse assessed as mouse survival at 3 mg/kg, ip for 4 days measured on day 10. Type of experiment: functional, organism-based. Also noted: dose 3 mg/kg. To be noted: in the assay text read “ig for 4 days” for “ip for 4 days”. The procedure, abridged:
as §1

The test system of experiment [8] is Plasmodium berghei. Put plainly: Antimalarial activity against Plasmodium berghei ANKA infected in Kunming mouse assessed as mouse survival at 9 mg/kg, ip for 4 days measured on day 10. Type of experiment: functional, organism-based. Further details: dose 9 mg/kg. To be noted: in the assay text read “ig for 4 days” for “ip for 4 days”. In outline: as §1
Experiment [9] relates to Plasmodium berghei. Put plainly: Antimalarial activity against Plasmodium berghei ANKA infected in Kunming mouse assessed as mouse survival at 18 mg/kg, ip for 4 days measured on day 10. Further details: dose 18 mg/kg. To be noted: in the assay text read “ig for 4 days” for “ip for 4 days”. Type of experiment: functional, organism-based. The procedure, abridged:
as §1

The test system of experiment [10] is Plasmodium falciparum. Put plainly: Ratio of N-(2,3-dihydrobenzo[b][1,4]dioxin-6-yl)-3-(4-(N-phenethylsulfamoyl)phenyl)propanamide IC50 to compound IC50 for Plasmodium falciparum falcipain-2.
Experiment [11] has as its system Plasmodium falciparum. Kind of experiment: Ratio of N-(2,3-dihydrobenzo[b][1,4]dioxin-6-yl)-3-(4-(N-phenethylsulfamoyl)phenyl)propanamide IC50 to compound IC50 for Plasmodium falciparum DHFR.
For experiment [12], the system named is Plasmodium berghei. Put plainly: Antimalarial activity against Plasmodium berghei ANKA infected in Kunming mouse assessed as reduction of parasitemia at 3 mg/kg, ig for 4 days measured on day 5. To be noted: route intragastric. Also noted: scale not given: the % may be the effect or the level left.
The subject of experiment [13] is Plasmodium berghei. Put plainly: Antimalarial activity against Plasmodium berghei ANKA infected in ig dosed Kunming mouse assessed as reduction of parasitemia administered for 4 days measured on day 5.
Experiment [14] has as its system Plasmodium berghei. Kind of experiment: Antimalarial activity against Plasmodium berghei ANKA infected in Kunming mouse assessed as reduction of parasitemia at 10 mg/kg, ip for 4 days measured on day 5. The class given is functional. Also noted: scale not given: the % may be the effect or the level left. To be noted: route intraperitoneal.
Experiment [15] deals with Plasmodium berghei. Put plainly: Antimalarial activity against Plasmodium berghei ANKA infected in Kunming mouse assessed as mouse survival at 10 mg/kg, ig for 4 days measured on day 10.

Structures are written as SMILES. Active and inactive are the calls of the source. The calls are words filed in the database; no cut-off is given here.

Consider `O=C(CCc1ccc(S(=O)(=O)Nc2ccc(F)c(Cl)c2)cc1)Nc1ccc2c(c1)OCCO2`, for which the inhibition is 46.5% in [1] and 32.7% in experiment [2]. Further, the concentration for half-maximal inhibition (IC50) in [3] turned out to be 13.2 µM; in experiment [4], 16.8 µM.

Regarding `CCc1nnc(NC(=O)CCc2ccc(S(=O)(=O)Nc3ccc(F)c(Cl)c3)cc2)s1`, the inhibition is 70.6% in [1] and 45.1% in experiment [2]. Besides, the IC50 stood at 9.8 µM in experiment [3] and 1.8 µM in [4].

As to `O=C(Cc1ccc(S(=O)(=O)NCCc2ccccc2)cc1)Nc1ccc2c(c1)OCCO2`, the inhibition in experiment [1] was 68%; in [2] it was less than 5%. For the same compound, the IC50 in experiment [4] was 5 µM.

Consider `CCc1nnc(NC(=O)CCc2ccc(S(=O)(=O)Nc3ccc(F)cc3)cc2)s1`, for which the values for the inhibition in experiment [1] and in [2] were 67.5% and 72.9%, respectively. The values for the IC50 in experiment [3] and in experiment [4] were 7 µM and 6.3 µM, respectively. For the same compound, the Activity was 53.6% in [5], 75.6% in experiment [6], 44.6% in [12] and “Dose dependent effect” in experiment [13]. Further, the result in experiment [7], in experiment [8] and in experiment [9] was Active. For the same compound, the Ratio IC50 was found to be 8 in experiment [10] and 6 in experiment [11].

As to `O=C(CCc1ccc(S(=O)(=O)NCCc2ccccc2)cc1)NCc1cccs1`, the inhibition in experiment [1] stood at 10.8%; in experiment [2], 15.2%.

As to `O=C(CCc1ccc(S(=O)(=O)NCCc2ccccc2)cc1)Nc1nc2ccccc2s1`, the inhibition in experiment [1] was 37.9%; in [2], 41.5%. The IC50 in experiment [3] came out at 8.9 µM; in experiment [4], 15.1 µM.

For the compound `O=C(CCc1ccc(S(=O)(=O)NCCc2ccccc2)cc1)NCc1ccccn1`, the inhibition was found to be 17.9% in experiment [1] and 10.7% in [2].

Turning to `COc1ccc(NC(=O)CCc2ccc(S(=O)(=O)NCCc3ccccc3)cc2)cc1OC`, the values for the inhibition in experiment [1] and in experiment [2] were 51.2% and 15%, respectively. In addition, the 50% inhibitory concentration (IC50) in experiment [4] is 9.4 µM.

In the case of `O=C(Nc1ccc2c(c1)OCCO2)c1ccc(S(=O)(=O)NCCc2ccccc2)cc1`, the inhibition in experiment [1] was 11.8%; in experiment [2], less than 5%.

On to `CC(C)C[C@H](NC(=O)[C@H]1O[C@@H]1C(=O)O)C(=O)NCCCCN=C(N)N` [E-64], for which, in experiment [2], the inhibition was determined as 97.4%. The same compound gave an IC50 in experiment [3] of 0.017 µM.

For the compound `COc1ccc(NS(=O)(=O)c2ccc(CCC(=O)Nc3ccc4c(c3)OCCO4)cc2)cc1OC`, the results for the inhibition in experiment [1] and in experiment [2] were 23.2% and 6.3%, respectively.

With `COc1ccc(NC(=O)CCc2ccc(S(=O)(=O)NCCc3ccccc3)cc2)cc1O`, the inhibition in experiment [1] stood at 46.1%; in experiment [2], 13.6%. Besides, the IC50 in experiment [4] is 12.6 µM.

Consider `O=C(CCc1ccc(S(=O)(=O)NCc2ccccc2)cc1)Nc1ccc2c(c1)OCCO2`, for which the inhibition in experiment [1] is 15.6%; in experiment [2], less than 5%.

As for `O=C(CCc1ccc(S(=O)(=O)NCCc2ccccc2)cc1)Nc1ccc2c(c1)OCCO2`, the inhibition in experiment [1] was 26.5%; in experiment [2], 23%. In addition, the half-maximal inhibitory concentration (IC50) came out at 54.2 µM in [3] and 35.5 µM in experiment [4].

As to `CCc1nnc(NC(=O)CCc2ccc(S(=O)(=O)NCCc3ccccc3)cc2)s1`, the values for the inhibition in experiment [1] and in [2] were 31.6% and 46.5%, respectively. The 50% inhibitory concentration (IC50) in experiment [3] turned out to be 8.1 µM; in experiment [4], 19.8 µM.

For the compound `CCc1nc(N)nc(N)c1-c1ccc(Cl)cc1` [PYRIMETHAMINE], in experiment [1], the inhibition was 98.9%. Further, in experiment [4], the IC50 amounted to 0.02 µM.

With `CCN(CC)CCCC(C)Nc1ccnc2cc(Cl)ccc12.O=P(O)(O)O.O=P(O)(O)O` (centres undefined) [CHLOROQUINE PHOSPHATE], the Activity in experiment [14] is given as 100%. In addition, the result in experiment [15] was Active.

For `COc1cccc(NS(=O)(=O)c2ccc(CCC(=O)Nc3ccc4c(c3)OCCO4)cc2)c1`, the inhibition in experiment [1] was 9.3%; in experiment [2], 17.9%.

For `O=C(CCc1ccc(S(=O)(=O)NCCc2ccccc2)cc1)Nc1nc(-c2ccccc2)cs1`, the inhibition in [1] is 34.8%; in experiment [2], 94.5%. For the same compound, the half-inhibitory concentration (IC50) worked out at 2.7 µM in [3] and 14.6 µM in [4].
